What was measured:
[1] = target: T1, RNA-directed RNA polymerase (Hepacivirus hominis, UniProt O39930); experiment: Inhibition of HCV 1a NS5B RNA polymerase
Hepatitis C virus [2] = experiment: Inhibition of HCV 1b replication in presence of 5% fetal calf serum; type: functional, organism-based, Hepatitis C virus subtype 1b
Outline: (§1)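 Genotype 1b HCV replicon cell culture assay. The medium held 5% fetal calf serum […] and 40% human serum […]. EC50 is the mean of at least two independent determinations, standard deviation ±10%.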

[3] = target: T1, RNA-directed RNA polymerase; experiment: Inhibition of HCV 1b NS5B RNA polymerase; set-up: species or system Hepatitis C virus subtype 1b
Hepatitis C virus [4] = experiment: Inhibition of HCV 1b replication in presence of 40% human serum; type: functional, organism-based, Hepatitis C virus subtype 1b; outline: as §1

T1 sequence (O39930 whole entry): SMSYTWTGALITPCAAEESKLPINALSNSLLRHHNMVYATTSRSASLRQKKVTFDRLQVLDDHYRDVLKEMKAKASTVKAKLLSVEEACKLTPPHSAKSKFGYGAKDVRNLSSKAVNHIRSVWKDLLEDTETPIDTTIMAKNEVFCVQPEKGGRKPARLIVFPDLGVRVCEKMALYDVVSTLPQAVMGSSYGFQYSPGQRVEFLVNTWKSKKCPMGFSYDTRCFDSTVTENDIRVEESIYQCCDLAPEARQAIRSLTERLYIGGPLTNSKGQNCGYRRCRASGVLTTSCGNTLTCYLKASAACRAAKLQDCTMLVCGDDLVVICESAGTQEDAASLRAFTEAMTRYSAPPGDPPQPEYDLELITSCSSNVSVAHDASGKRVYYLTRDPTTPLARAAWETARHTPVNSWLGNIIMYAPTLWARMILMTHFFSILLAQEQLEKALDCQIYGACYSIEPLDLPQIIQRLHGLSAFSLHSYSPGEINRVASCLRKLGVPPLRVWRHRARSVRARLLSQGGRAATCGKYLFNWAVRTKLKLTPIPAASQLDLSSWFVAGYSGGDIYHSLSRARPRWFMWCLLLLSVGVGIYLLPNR

SMILES	IC50 [1] [nM]	further results
CC(C)CCn1c(=O)c(C2=NS(=O)(=O)c3cc(NS(=O)(=O)Nc4cccc(C(=O)NCC(N)=O)c4)ccc3N2)c(O)c2cccnc21	43	–
CC(C)CCn1c(=O)c(C2=NS(=O)(=O)c3cc(NS(N)(=O)=O)ccc3N2)c(O)c2cccnc21	9	EC50 (Hepatitis C virus [2]): 17 nM; IC50 [3]: 2.8 nM
CC(C)CCn1c(=O)c(C2=Nc3ccc(NS(=O)(=O)Nc4ccc(C(N)=O)cc4)cc3S(=O)(=O)N2)c(O)c2cccnc21	18	–
COCCOC(=O)NS(=O)(=O)Nc1ccc2c(c1)S(=O)(=O)NC(c1c(O)c3cccnc3n(CCC(C)C)c1=O)=N2	87	–
CC(C)CCn1c(=O)c(C2=Nc3ccc(NS(=O)(=O)NCCC(N)=O)cc3S(=O)(=O)N2)c(O)c2cccnc21	20	–
CC(C)CCn1c(=O)c(C2=NS(=O)(=O)c3cc(NS(=O)(=O)N(C)C(=O)OCc4ccccc4)ccc3N2)c(O)c2cccnc21	121	–
CC(C)CCn1c(=O)c(C2=Nc3ccc(NS(=O)(=O)NCCc4ccccc4)cc3S(=O)(=O)N2)c(O)c2cccnc21	18	EC50 (Hepatitis C virus [2]): 1270 nM; IC50 [3]: 37 nM
C#CCOC(=O)NS(=O)(=O)Nc1ccc2c(c1)S(=O)(=O)N=C(c1c(O)c3cccnc3n(CCC(C)C)c1=O)N2	72	–
CC(C)CCn1c(=O)c(C2=NS(=O)(=O)c3cc(NS(=O)(=O)NCc4ccccc4)ccc3N2)c(O)c2cccnc21	5.5	EC50 (Hepatitis C virus [2]): 398 nM; IC50 [3]: 44 nM
CC(C)CCn1c(=O)c(C2=NS(=O)(=O)c3cc(NS(C)(=O)=O)ccc3N2)c(O)c2cccnc21	2.4	IC50 [3]: 6 nM
C=CCOC(=O)NS(=O)(=O)Nc1ccc2c(c1)S(=O)(=O)N=C(c1c(O)c3cccnc3n(CCC(C)C)c1=O)N2	88	–
CC(C)CCn1c(=O)c(C2=Nc3ccc(NS(=O)(=O)NC(=O)OCCCl)cc3S(=O)(=O)N2)c(O)c2cccnc21	189	–
CC(C)CCn1c(=O)c(C2=Nc3ccc(NS(=O)(=O)NCCN)cc3S(=O)(=O)N2)c(O)c2cccnc21	10	–
CNS(=O)(=O)Nc1ccc2c(c1)S(=O)(=O)NC(c1c(O)c3ccccc3n(NC3CCC3)c1=O)=N2	8.7	EC50 (Hepatitis C virus [2]): 11 nM; EC50 (Hepatitis C virus [4]): 420 nM
CNS(=O)(=O)Nc1ccc2c(c1)S(=O)(=O)NC(c1c(O)c3cccnc3n(CCC(C)C)c1=O)=N2	14	–
CC(C)CCn1c(=O)c(C2=Nc3ccc(NS(=O)(=O)NC(=O)OCCC#N)cc3S(=O)(=O)N2)c(O)c2cccnc21	35	EC50 (Hepatitis C virus [2]): 98 nM; IC50 [3]: 6.7 nM
CC(C)CCn1c(=O)c(C2=Nc3ccc(NS(=O)(=O)NC(=O)OCc4ccccc4)cc3S(=O)(=O)N2)c(O)c2cccnc21	58	–
CC(C)CCn1c(=O)c(C2=Nc3ccc(NS(=O)(=O)NC4CCNCC4)cc3S(=O)(=O)N2)c(O)c2cccnc21	32	–
CC(C)CCn1c(=O)c(C2=Nc3ccc(NS(=O)(=O)NCc4cccc([N+](=O)[O-])c4)cc3S(=O)(=O)N2)c(O)c2cccnc21	13	–
CC(C)CCn1c(=O)c(C2=Nc3ccc(NS(=O)(=O)NN4CCCC4)cc3S(=O)(=O)N2)c(O)c2cccnc21	27	–

SMILES	IC50 [1] [nM]	further results
CC(C)CCn1c(=O)c(C2=Nc3ccc(NS(=O)(=O)NCCO)cc3S(=O)(=O)N2)c(O)c2cccnc21	107	–
CC(C)CCn1c(=O)c(C2=Nc3ccc(NS(=O)(=O)NC(=O)OCCN)cc3S(=O)(=O)N2)c(O)c2cccnc21	21	–
COc1cccc(CNS(=O)(=O)Nc2ccc3c(c2)S(=O)(=O)NC(c2c(O)c4cccnc4n(CCC(C)C)c2=O)=N3)c1	15	–
COC(=O)c1ccccc1NS(=O)(=O)Nc1ccc2c(c1)S(=O)(=O)NC(c1c(O)c3cccnc3n(CCC(C)C)c1=O)=N2	129	–
COC(=O)c1ccc(NS(=O)(=O)Nc2ccc3c(c2)S(=O)(=O)N=C(c2c(O)c4cccnc4n(CCC(C)C)c2=O)N3)cc1	48	–
CNC(=O)c1ccc(NS(=O)(=O)Nc2ccc3c(c2)S(=O)(=O)N=C(c2c(O)c4cccnc4n(CCC(C)C)c2=O)N3)cc1	43	–
COC(=O)NS(=O)(=O)Nc1ccc2c(c1)S(=O)(=O)N=C(c1c(O)c3cccnc3n(CCC(C)C)c1=O)N2	63	–
CC(C)CCn1c(=O)c(C2=Nc3ccc(NS(=O)(=O)NC(=O)OCC(=O)O)cc3S(=O)(=O)N2)c(O)c2cccnc21	50	–
CC(C)CCn1c(=O)c(C2=NS(=O)(=O)c3cc(NS(=O)(=O)Nc4cccc(C(N)=O)c4)ccc3N2)c(O)c2cccnc21	43	–
CC(C)CCn1c(=O)c(C2=NS(=O)(=O)c3cc(NS(=O)(=O)Nc4ccc(C(=O)O)cc4)ccc3N2)c(O)c2cccnc21	20	–
CC(C)CCn1c(=O)c(C2=Nc3ccc(NS(=O)(=O)NC4CCCC4)cc3S(=O)(=O)N2)c(O)c2cccnc21	39	–
CCOC(=O)COC(=O)NS(=O)(=O)Nc1ccc2c(c1)S(=O)(=O)NC(c1c(O)c3cccnc3n(CCC(C)C)c1=O)=N2	61	–
NS(=O)(=O)Nc1ccc2c(c1)S(=O)(=O)NC(c1c(O)c3ccccc3n(NC3CCC3)c1=O)=N2	5.2	EC50 (Hepatitis C virus [2]): 3 nM; IC50 [3]: 0.4 nM; EC50 (Hepatitis C virus [4]): 81 nM
CC(C)CCn1c(=O)c(C2=Nc3ccc(NS(=O)(=O)NC(=O)OCCOCc4ccccc4)cc3S(=O)(=O)N2)c(O)c2cccnc21	96	–
CC(C)CCn1c(=O)c(C2=Nc3ccc(NS(=O)(=O)Nc4cccc(C(=O)O)c4)cc3S(=O)(=O)N2)c(O)c2cccnc21	115	–
CC(C)CCn1c(=O)c(C2=Nc3ccc(NS(=O)(=O)Nc4ccccc4)cc3S(=O)(=O)N2)c(O)c2cccnc21	41	–
CC(C)CCn1c(=O)c(C2=Nc3ccc(NS(=O)(=O)NC4CCCCC4)cc3S(=O)(=O)N2)c(O)c2cccnc21	67	–
COc1ccc(CNS(=O)(=O)Nc2ccc3c(c2)S(=O)(=O)N=C(c2c(O)c4cccnc4n(CCC(C)C)c2=O)N3)cc1	10	–
COc1ccccc1CNS(=O)(=O)Nc1ccc2c(c1)S(=O)(=O)NC(c1c(O)c3cccnc3n(CCC(C)C)c1=O)=N2	57	–
CCOC(=O)c1cccc(NS(=O)(=O)Nc2ccc3c(c2)S(=O)(=O)NC(c2c(O)c4cccnc4n(CCC(C)C)c2=O)=N3)c1	132	–
